Assay [1] relates to Rattus norvegicus. Briefly: Dopaminergic activity in rats rendered hypokinetic by the bilateral injection of 6-hydroxydopamine (6-OHDA) into the anterolateral hypothalamus at dose of 50 mg/kg sc; Inactive. The format is functional, organism-based. Set-up: dose 50 mg/kg.
Assay [2] relates to Rattus norvegicus. The assay is described as follows: Max. intensity of rotational behavior in rats with a unilateral 6-OHDA-induced lesion of the nigrostriatal dopamine (DA) pathway at dose of 2.5 mg/kg sc. The format is functional. In outline:
(§1)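 Male Sprague–Dawley rats given unilateral 6-OHDA (8 μg in 3 μL, with ascorbic acid) into the left medial forebrain bundle under pentobarbital anesthesia. Rats were selected 3–4 weeks later for turning 8–10/min after apomorphine 0.25 mg/kg sc. Groups of 4–8 were dosed sc (in water or Tween 80 suspension) and recorded in automatic rotometers until turning stopped. Outputs: total contralateral turns and peak rotations/min.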

The species named for assay [3] is Rattus norvegicus. Briefly: Ability to induce contralateral rotational behavior in rats with a unilateral 6-OHDA-induced lesion of the nigrostriatal dopamine (DA) pathway. The format is functional. The gist of the method:
as §1

Assay [4] relates to Rattus norvegicus. Briefly: Dopaminergic activity in rats rendered hypokinetic by the bilateral injection of 6-hydroxydopamine (6-OHDA) into the anterolateral hypothalamus at dose of 1.25 mg/kg sc. The format is functional. Particulars: route subcutaneous.
Assay [5] relates to Rattus norvegicus. Briefly: Effective dose which lowered the serum prolactin levels after po administration in rats. The format is functional. In outline: (§2)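 Sprague–Dawley rats given α-methyltyrosine 200 mg/kg ip 1 h before compound. Decapitated 30 min after ip or 60 min after oral dosing. Serum prolactin measured by double-antibody RIA. ED50 = dose lowering prolactin to 50% of the α-methyltyrosine-treated control, from one dose–response curve of at least seven doses with 7–9 rats per dose.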

Assay [6] deals with Rattus norvegicus. Briefly: Effective dose which lowered the serum prolactin levels after ip administration in rats. The format is functional. In outline: as §2
Assay [7] has as its system Rattus norvegicus. Briefly: Dopaminergic activity in rats rendered hypokinetic by the bilateral injection of 6-hydroxydopamine (6-OHDA) into the anterolateral hypothalamus at dose of 10 mg/kg sc. The format is functional. Particulars: route subcutaneous.
Assay [8] deals with D(2) dopamine receptor (Rattus norvegicus, UniProt P61169). The assay is described as follows: Compound was for its ability to displace [3H]haloperidol binding to rat striatal Dopamine receptor D2. The gist of the method:
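Rat striatal membranes at about 20 mg/mL final tissue concentration. [3H]haloperidol 2 nM, incubated 10 min. Nonspecific binding defined with (+)-butaclamol 1.0 μM.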

Assay [9] relates to Rattus norvegicus. Briefly: Dopaminergic activity in rats rendered hypokinetic by the bilateral injection of 6-hydroxydopamine (6-OHDA) into the anterolateral hypothalamus at dose of 2.5 mg/kg sc. The format is functional. Particulars: route subcutaneous.
Assay [10] concerns Rattus norvegicus. Briefly: Max. intensity of rotational behavior in rats with a unilateral 6-OHDA-induced lesion of the nigrostriatal dopamine (DA) pathway at dose of 2.5 mg/kg sc. The format is functional. Particulars: route subcutaneous. The gist of the method:
as §1

The species entered for assay [11] is Rattus norvegicus. The assay is described as follows: Ability to induce contralateral rotational behavior in rats with a unilateral 6-OHDA-induced lesion of the nigrostriatal dopamine (DA) pathway. The format is functional. In outline:
as §1

Assay [12] deals with T1, Adrenergic receptor alpha-1 (Rattus norvegicus, UniProt P15823+P23944+P43140).
T1 sequence (P15823 whole entry): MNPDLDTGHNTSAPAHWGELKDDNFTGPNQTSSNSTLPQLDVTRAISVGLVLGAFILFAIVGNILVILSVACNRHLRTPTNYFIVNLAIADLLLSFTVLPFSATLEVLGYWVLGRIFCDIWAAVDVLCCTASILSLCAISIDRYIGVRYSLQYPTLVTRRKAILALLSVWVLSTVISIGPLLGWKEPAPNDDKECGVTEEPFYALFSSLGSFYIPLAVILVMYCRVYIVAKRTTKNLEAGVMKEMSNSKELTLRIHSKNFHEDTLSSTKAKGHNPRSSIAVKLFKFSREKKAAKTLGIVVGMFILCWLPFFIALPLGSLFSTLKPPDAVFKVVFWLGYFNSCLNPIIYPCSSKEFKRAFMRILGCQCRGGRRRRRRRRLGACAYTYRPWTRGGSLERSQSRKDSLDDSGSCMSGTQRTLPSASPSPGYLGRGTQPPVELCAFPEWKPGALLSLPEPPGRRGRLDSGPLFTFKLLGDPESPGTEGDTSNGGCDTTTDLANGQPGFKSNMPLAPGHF
T1 sequence (P23944 whole entry): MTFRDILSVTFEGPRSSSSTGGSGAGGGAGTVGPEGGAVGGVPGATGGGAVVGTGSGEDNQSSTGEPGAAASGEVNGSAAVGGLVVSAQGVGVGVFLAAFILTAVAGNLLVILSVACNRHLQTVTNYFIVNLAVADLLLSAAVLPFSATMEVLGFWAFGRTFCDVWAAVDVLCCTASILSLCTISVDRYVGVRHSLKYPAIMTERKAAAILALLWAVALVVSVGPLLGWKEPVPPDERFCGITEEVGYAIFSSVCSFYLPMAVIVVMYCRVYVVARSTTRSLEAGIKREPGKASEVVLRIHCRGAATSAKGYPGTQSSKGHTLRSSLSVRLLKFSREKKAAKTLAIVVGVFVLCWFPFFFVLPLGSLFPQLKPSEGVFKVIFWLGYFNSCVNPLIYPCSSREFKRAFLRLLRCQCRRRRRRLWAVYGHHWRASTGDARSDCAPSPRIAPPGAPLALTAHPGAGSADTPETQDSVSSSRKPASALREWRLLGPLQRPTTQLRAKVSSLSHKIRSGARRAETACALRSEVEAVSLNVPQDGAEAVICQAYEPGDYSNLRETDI
T1 sequence (P43140 whole entry): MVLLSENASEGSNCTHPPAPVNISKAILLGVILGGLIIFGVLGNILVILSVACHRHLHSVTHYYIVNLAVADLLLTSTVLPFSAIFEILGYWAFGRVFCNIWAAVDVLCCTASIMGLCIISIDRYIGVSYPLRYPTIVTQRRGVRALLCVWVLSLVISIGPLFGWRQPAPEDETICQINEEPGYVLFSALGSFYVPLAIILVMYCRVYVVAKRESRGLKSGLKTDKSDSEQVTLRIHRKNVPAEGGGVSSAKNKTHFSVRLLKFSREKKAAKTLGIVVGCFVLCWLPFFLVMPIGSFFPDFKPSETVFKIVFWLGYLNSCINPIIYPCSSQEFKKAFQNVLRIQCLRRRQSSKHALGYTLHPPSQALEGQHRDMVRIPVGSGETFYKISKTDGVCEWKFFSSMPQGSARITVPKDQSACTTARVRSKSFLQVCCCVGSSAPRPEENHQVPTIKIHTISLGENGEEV
The assay is described as follows: Ability to displace [3H]WB-4101 from rat brain alpha-1 adrenergic receptor. The gist of the method: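 Rat whole brain minus cerebellum and brain stem, membranes at about 20 mg/mL final tissue concentration. [3H]WB-4101 0.22 nM, incubated 15 min. Nonspecific binding defined with (-)-norepinephrine 2 μM. IC50 = concentration giving 50% displacement of specific binding, taken from Hill linearization. Three separate experiments.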

Assay [13] has as its system Rattus norvegicus. Briefly: Dopaminergic activity in rats rendered hypokinetic by the bilateral injection of 6-hydroxydopamine (6-OHDA) into the anterolateral hypothalamus at dose of 25 mg/kg sc. The format is functional. Particulars: route subcutaneous.
Assay [14] deals with Rattus norvegicus. The assay is described as follows: Dopaminergic activity in rats rendered hypokinetic by the bilateral injection of 6-hydroxydopamine (6-OHDA) into the anterolateral hypothalamus at dose of 5 mg/kg sc. Particulars: route subcutaneous. The format is functional.
For assay [15], the system named is Rattus norvegicus. Briefly: Dopaminergic activity in rats rendered hypokinetic by the bilateral injection of 6-hydroxydopamine (6-OHDA) into the anterolateral hypothalamus at dose of 25 mg/kg sc; Inactive. The format is functional, organism-based. Set-up: dose 25 mg/kg.
Assay [16] has as its system Rattus norvegicus. The assay is described as follows: Dopaminergic activity in rats rendered hypokinetic by the bilateral injection of 6-hydroxydopamine (6-OHDA) into the anterolateral hypothalamus at dose of 50 mg/kg sc. The format is functional. Particulars: route subcutaneous.
[17] abbreviates: Rattus norvegicus, Serum, po, read-out: ED50.
[18] abbreviates: Rattus norvegicus, Serum, ip, read-out: ED50.

Activity calls are given as the source filed them. The rule behind the calls is not given here.

Sequence of D(2) dopamine receptor (P61169 whole entry): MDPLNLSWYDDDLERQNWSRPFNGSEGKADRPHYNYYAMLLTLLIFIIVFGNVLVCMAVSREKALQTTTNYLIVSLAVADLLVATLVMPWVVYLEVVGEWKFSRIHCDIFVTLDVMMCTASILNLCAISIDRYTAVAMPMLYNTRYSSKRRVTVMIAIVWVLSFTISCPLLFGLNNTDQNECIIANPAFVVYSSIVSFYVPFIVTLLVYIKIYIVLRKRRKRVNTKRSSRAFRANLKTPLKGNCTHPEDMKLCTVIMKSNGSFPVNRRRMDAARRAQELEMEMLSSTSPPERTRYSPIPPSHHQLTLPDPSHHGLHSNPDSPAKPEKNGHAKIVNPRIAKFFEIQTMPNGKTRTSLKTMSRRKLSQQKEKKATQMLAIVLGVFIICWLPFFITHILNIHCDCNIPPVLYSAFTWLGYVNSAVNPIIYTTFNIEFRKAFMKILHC

In the case of `COc1ccc(CCN2CCCN(c3cccccc3=O)CC2)cc1OC`, the result in assay [1] was inactive.

`COc1ccc([C@H](O)[C@@H](C)N2CCN(c3cccccc3=O)CC2)cc1OC` (stereo in doubt; 18) had a Max intensity in assay [2] (2.5 mg/kg) of 14.6 rotations min-1. In addition, the Activity in assay [3] is reported as 2109; in [4], 186. The ED50 in [5] is 0.15 mg/kg; in assay [6], 0.04 mg/kg.

In the case of `COc1ccc(C(O)CN2CCN(c3ccccc3)CC2)cc1OC` (centres undefined), the result in assay [1] was inactive.

Regarding `CC(C)C[C@H]1C(=O)N2CCC[C@H]2[C@]2(O)O[C@](NC(=O)[C@@H]3C=C4c5cccc6[nH]c(Br)c(c56)C[C@H]4N(C)C3)(C(C)C)C(=O)N12` [BROMOCRIPTINE], the Max intensity in assay [2] stood at 4.7 rotations min-1. The values for the Activity in assay [3] and in assay [7] were 836 and 112, respectively. Also, the ED50 in assay [5] (setting [17]) amounted to 0.6 mg/kg; in assay [6] (setting [18]), 0.24 mg/kg.

Take `COc1ccc([C@@H](O)[C@@H](C)N2CCN(c3cccccc3=O)CC2)cc1OC`: in assay [8], the IC50 was found to be 8550 nM. This compound displayed an Activity in assay [7] of 55.

Consider `O=c1cccccc1N1CCN(CC(O)c2ccc(F)cc2)CC1` (centres undefined), for which the outcome in assay [1] was inactive.

In the case of `COc1ccc([C@H](O)[C@@H](C)N2CCN(c3cccccc3=O)CC2)cc1OC` (stereo in doubt; 14), in assay [2] (2.5 mg/kg), the Max intensity was 9.5 rotations min-1. The Activity in assay [3] amounted to 1903; in [9], 111. For the same compound, the IC50 in [8] came to 1050 nM. For the same compound, the figures for the ED50 in [5] (setting [17]) and in assay [6] were 0.25 mg/kg and 0.2 mg/kg, respectively.

For `O=c1cccccc1N1CCN(CCc2ccccc2)CC1`, the result in [1] was inactive.

Turning to `COc1cc(C(O)CN2CCN(c3cccccc3=O)CC2)cc(OC)c1OC` (centres undefined), in assay [1], the outcome was inactive.

`COc1ccc([C@H](O)[C@@H](C)N2CCN(c3cccccc3=O)CC2)cc1OC` (stereo in doubt; 17) displayed a Max intensity in assay [2] (2.5 mg/kg) of 1.1 rotations min-1. In addition, the Activity in [3] stood at 121; in assay [9] it was 20. Also, in assay [6], the ED50 was determined as 2.2 mg/kg.

Consider `O=c1cccccc1N1CCN(CCc2ccc(F)cc2)CC1`, for which the result in assay [1] was inactive.

On to `O=c1cccccc1N1CCN(CC(O)c2ccccc2)CC1` (centres undefined), for which the result in assay [1] was inactive.

For the compound `COc1cccc(C(O)CN2CCN(c3cccccc3=O)CC2)c1` (centres undefined), in assay [1], the result was inactive.

The compound `COc1ccc(C(O)CN2CCN(c3cccccc3=O)CC2)cc1OC.Cl` (centres undefined) yielded a Max intensity in assay [10] of 9.2 rotations min-1. In addition, the IC50 in assay [8] was 1500 nM; in assay [12] it was 1.07 µM. For the same compound, the Activity amounted to 191 in assay [7] and 823 in assay [11]. Also, the ED50 in assay [5] (setting [17]) is 2 mg/kg; in [6] (setting [18]) it was 0.48 mg/kg.

In assay [12], `NCCc1ccc(O)c(O)c1` [DOPAMINE] returned an IC50 of 90 µM.

Consider `COc1ccc(CCNCC/N=c2/cccccc2O)cc1OC`, for which the outcome in assay [1] was inactive.

Regarding `COc1ccc(CCN2CCN(c3cccccc3=O)CC2)cc1OC`, in assay [8], the IC50 amounted to 880 nM. In assay [7], this compound displayed an Activity of 101.

Compound `O=c1cccccc1N1CCN(CCc2ccc(O)c(O)c2)CC1` came in with an IC50 in [8] of 760 nM. The compound also registered an Activity in assay [13] of 98.

Turning to `COc1ccc([C@@H](O)CN2CCN(c3cccccc3=O)CC2)cc1OC`, in assay [2], the Max intensity came to 1.3 rotations min-1. The values for the Activity in assay [3] and in assay [14] were 140 and 27, respectively. Moreover, the IC50 in assay [8] was 16600 nM; in assay [12], 1.44 µM. Further, the 50% effective dose (ED50) in assay [6] (setting [18]) came out at 2.7 mg/kg.

As to `COc1cc(C(O)CN2CCN(c3cccccc3=O)CC2)ccc1O` (centres undefined), the result in assay [15] was inactive.

The compound `COc1ccc([C@H](O)CN2CCN(c3cccccc3=O)CC2)cc1OC` [CILADOPA] had a Max intensity in assay [2] of 10.7 rotations min-1. The Activity was determined as 1770 in assay [3] and 320 in assay [14]. In addition, the IC50 came out at 2200 nM in assay [8] and 1.09 µM in [12]. In addition, the ED50 in assay [5] (setting [17]) was 0.9 mg/kg; in assay [6] (setting [18]), 0.36 mg/kg.

Take `COc1ccc(CC/N=c2/cccccc2O)cc1OC`: the outcome in assay [1] was inactive.

Compound `COc1ccc(C(O)CN2CCN(c3cccccc3=O)CC2)cc1` (centres undefined) registered an Activity in assay [16] of 105.

The values are drawn from ChEMBL document CHEMBL1123392 (J Med Chem, 1986).
